Test results from article PMC11903327 (Clinical and Translational Science, 2025).
Converted amounts (≈) assume the structure as drawn. Like-named read-outs stand apart in the source and are kept apart here.

Assays:
[1] = Phase 1 dose-escalation study, QD dosing; cited from earlier work
[2] = In vitro aqueous solubility in buffer systems across pH 1 to 6.8; type: physicochemical; conditions: 37 °C, thermodynamic from solid
[3] = type: in vivo, human
[4] = Biopharmaceutical classification system; type: physicochemical; conditions: based on low aqueous solubility and high in vitro permeability
[5] = type: in vivo, human; conditions: for CL/F: arithmetic mean (SD)
In short: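 Healthy nonsmoking adults aged 18–55, BMI 18–29 kg/m2. Randomized fed/fasted crossover: single 5 mg oral dose fasted or 30 min after a high-fat breakfast (~800–1000 kcal, 50% fat), with ≥14-day washout. Period 3: rabeprazole 40 mg QD with breakfast for 6 days, then fasted 1 h before dosing. Plasma sampled pre-dose to 168 h, LC-MS/MS (1.00–750 ng/mL). Noncompartmental PK; mixed-effects geometric LSM ratios, 90% CIs.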

[6] = pKa; type: physicochemical
[7] = single oral radiolabeled fruquintinib 5 mg; cited from earlier work
[8] = system: colorectal adenocarcinoma‐2 cell; conditions: colorectal adenocarcinoma-2 cells; cited from earlier work
[9] = Clinical mass balance study with radiolabelled fruquintinib; type: in vivo, human; conditions: single 5 mg dose in humans; inferred from metabolic profile
[10] = ref Takeda data on file, cited from earlier work
[11] = healthy subjects, cited from earlier work
[12] = healthy Chinese subjects, fruquintinib 4 mg, cited from earlier work
[13] = clinical dose of 5 mg; cited from earlier work

In the case of `CNC(=O)c1c(C)oc2cc(Oc3ncnc4cc(OC)c(OC)cc34)ccc12` [Fruquintinib], the maximum-tolerated dose [1] is given as 4 mg, the solubility at 48 h ([2]; pH 1, simulated gastric fluid) is given as 130 µg/mL (≈ 330 µM) and the solubility at 48 h ([2]; pH 4.5, aqueous buffer) is given as 0.9 µg/mL (≈ 2.29 µM). The solubility at 48 h ([2]; pH 6.8, aqueous buffer) was 0.9 µg/mL (≈ 2.29 µM), the “relation of AEs to fruquintinib” value ([3]; all five AEs) was “not related” and the “severity of AEs” value ([3]; all five AEs) was “mild”. The “subjects reporting AEs” value ([3]; four of 14 subjects, five AEs, all treatment periods) was 29%, the “changes in chemistry, hematology, urinalysis and coagulation laboratory test results” value ([3]; over time during the study) was “no clinically significant changes” and the tolerability ([3]; with or without food or with rabeprazole) was “well tolerated”. The “biopharmaceutical classification system (BCS) class” value [4] was “class 2”, the “time after dosing at which peak concentrations were achieved” value ([5]; fruquintinib 5 mg oral, under fed and fasted conditions) was “approximately 4 h” and the “effects of food or rabeprazole on fruquintinib PK” value ([5]; healthy subjects, fruquintinib 5 mg) was “No clinically relevant effects”. For the same molecule, the Tmax ([5]; human, plasma, oral) was 0.5 h, the Tmax ([5]; human, plasma, po, 5 mg) was 4 h and the CL/F ([5]; single oral fruquintinib 5 mg + rabeprazole 40 mg, fasted) was 15.6 (4.59) mL/min. The CL/F ([5]; single oral fruquintinib 5 mg, fasted (reference)) was 17.1 (5.22) mL/min, the CL/F ([5]; single oral fruquintinib 5 mg, fed (high-fat meal)) was 16.3 (4.32) mL/min and the Tmax ([5]; single oral fruquintinib 5 mg, fed (high-fat meal), median (minimum–maximum)) was 4.00 (2.00–6.00) h. For the same molecule, the pKa [6] was 2.78, the “dose recovered in feces” value [7] was 30% and the “unchanged fruquintinib in feces, of the administered dose” value [7] was 5.34%. The “unchanged fruquintinib in urine, of the administered dose” value [7] was 0.50%, the apical-to-basolateral apparent permeability [8] was 30 ×10⁻⁶ cm/s and the efflux ratio [8] was about 1. For the same molecule, the “fraction of the dose absorbed” value [9] was over 85%, the “time stable in simulated gastric fluids” value ([10]; simulated gastric fluids) was “at least 1 h” and the “time stable in simulated intestinal fluids” value ([10]; simulated intestinal fluids) was “at least 3 h”. The “change in fruquintinib exposure” value ([11]; coadministration with a CYP3A inducer) was “decreased”, the “change in fruquintinib AUC or Cmax” value ([11]; coadministration with a CYP3A inhibitor) was “no clinically meaningful change” and the “effect of a high-fat meal on the PK of fruquintinib” value [12] was “no clinically significant effect”. For the same molecule, the “least squares GMR (90% CI) for AUC0-inf” value ([12]; high-fat meal vs fasted) was 97.2% (94.0%–100.4%) and the “least squares GMR (90% CI) for Cmax” value ([12]; high-fat meal vs fasted) was 82.9% (76.7%–89.5%).

For `CNC(=O)c1ccccc1Sc1ccc2c(/C=C/c3ccccn3)n[nH]c2c1` [axitinib], the “DDI (based on AUC) when combined with rabeprazole” value [13] is listed as “no clinically meaningful DDI” and the food effect [13] is listed as “no clinically meaningful food effect”.
